Results taken from ChEMBL document CHEMBL1158602, “Dihydro-pyrano[2,3-b]pyridines and tetrahydro-1,8-naphthyridines as CB1 receptor inverse agonists: synthesis, SAR and biological evaluation” (Bioorg Med Chem Lett, 2010).

Experiments:
Cannabinoid receptor 1 = Cannabinoid receptor 1 (Homo sapiens, UniProt P21554); test: Binding affinity to human CB1 receptor
Cannabinoid receptor 2 = Cannabinoid receptor 2 (Homo sapiens, UniProt P34972); test: Binding affinity to human CB2 receptor
[1] = Ratio of drug level in brain to plasma in rat at 1 mg/kg, iv after 4 hrs; type: ADME, organism-based; design: dose 1 mg/kg, route intravenous; settings: brain and plasma
Summary of the method: (§1)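 Rats given 1 mg/kg intravenously; brain and plasma drug concentrations measured 4 h after dosing, and the brain/plasma ratio taken from these levels.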

[2] = Drug level in rat brain at 1 mg/kg, iv after 4 hrs; type: ADME, organism-based; design: dose 1 mg/kg, route intravenous; settings: read-out: Drug uptake; summary of the method: as §1
[3] = Oral bioavailability in rat at 1 mg/kg, iv after 4 hrs; type: ADME, organism-based; settings: in vivo
[4] = Half life in rat at 1 mg/kg, iv after 4 hrs; type: ADME, organism-based; design: dose 1 mg/kg, route intravenous; settings: in vivo
[5] = Clearance in rat plasma at 1 mg/kg, iv after 4 hrs; type: ADME, organism-based; design: dose 1 mg/kg, route intravenous
[6] = Drug level in rat plasma at 1 mg/kg, iv after 4 hrs; type: ADME, organism-based; design: dose 1 mg/kg, route intravenous; settings: read-out: Drug uptake; summary of the method: as §1

Sequence of Cannabinoid receptor 2 (P34972 whole entry): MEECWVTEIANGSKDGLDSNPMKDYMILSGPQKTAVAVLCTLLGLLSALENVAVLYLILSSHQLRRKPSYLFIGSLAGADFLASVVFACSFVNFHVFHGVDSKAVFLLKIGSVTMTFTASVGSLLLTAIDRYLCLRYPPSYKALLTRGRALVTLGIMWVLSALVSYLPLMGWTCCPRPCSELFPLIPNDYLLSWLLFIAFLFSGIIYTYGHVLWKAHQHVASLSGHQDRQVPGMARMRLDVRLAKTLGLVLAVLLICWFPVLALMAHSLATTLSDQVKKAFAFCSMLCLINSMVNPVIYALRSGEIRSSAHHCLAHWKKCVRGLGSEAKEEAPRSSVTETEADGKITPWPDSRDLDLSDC
Sequence of Cannabinoid receptor 1 (P21554 whole entry): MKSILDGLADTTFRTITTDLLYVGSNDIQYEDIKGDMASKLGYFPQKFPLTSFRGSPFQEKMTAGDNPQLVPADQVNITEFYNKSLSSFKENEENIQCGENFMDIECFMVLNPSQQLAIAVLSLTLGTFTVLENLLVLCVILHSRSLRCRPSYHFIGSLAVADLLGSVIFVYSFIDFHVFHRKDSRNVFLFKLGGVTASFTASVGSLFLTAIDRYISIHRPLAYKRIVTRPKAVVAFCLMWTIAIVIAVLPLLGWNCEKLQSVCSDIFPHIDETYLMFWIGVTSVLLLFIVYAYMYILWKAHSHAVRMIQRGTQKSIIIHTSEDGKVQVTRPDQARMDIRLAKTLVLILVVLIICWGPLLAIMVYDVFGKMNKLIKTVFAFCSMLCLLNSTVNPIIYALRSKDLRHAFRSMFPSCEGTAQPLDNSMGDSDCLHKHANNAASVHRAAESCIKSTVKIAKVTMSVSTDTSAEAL

SMILES | IC50 (Cannabinoid receptor 1) | IC50 (Cannabinoid receptor 2) | other results
CC1(C)CC(=O)c2cc(-c3ccc(Cl)cc3)c(-c3ccc(Cl)cc3Cl)nc2O1 | 47 nM | 1300 nM | –
O=C1CC2(CCCC2)Oc2nc(-c3ccccc3Cl)c(-c3ccc(Cl)cc3)cc21 | 23 nM | 3000 nM | –
O=C1CC2(CCCCC2)Oc2nc(-c3ccccc3Cl)c(-c3ccc(Cl)cc3)cc21 | 8.2 nM | 8300 nM | –
O=C1CC2(CCSCC2)Oc2nc(-c3ccccc3Cl)c(-c3ccc(Cl)cc3)cc21 | 4.9 nM | 8000 nM | –
CC1(C)CC(=O)c2cc(-c3ccc(Cl)cc3)c(-c3ccccc3Cl)nc2O1 | 120 nM | 2300 nM | –
CCC1(CC)CC(=O)c2cc(-c3ccc(Cl)cc3)c(-c3ccccc3Cl)nc2O1 | 15 nM | 4200 nM | –
O=C1CC2(CCS(=O)(=O)CC2)Oc2nc(-c3ccccc3Cl)c(-c3ccc(Cl)cc3)cc21 | 15 nM | 4100 nM | –
CN1CCC2(CC1)CC(=O)c1cc(-c3ccc(Cl)cc3)c(-c3ccccc3Cl)nc1O2 | 790 nM | > 2000 nM | –
CC1(C)CC(C)(O)c2cc(-c3ccc(Cl)cc3)c(-c3ccc(Cl)cc3Cl)nc2O1 (racemic) | 80 nM | 2920 nM | –
CC1CC(=O)c2cc(-c3ccc(Cl)cc3)c(-c3ccccc3Cl)nc2O1 (racemic) | 21 nM | 6300 nM | –
O=C1CC(c2cccc(F)c2)Oc2nc(-c3ccccc3Cl)c(-c3ccc(Cl)cc3)cc21 (racemic) | 1.7 nM | > 2000 nM | –
COC1CC(C)(C)Oc2nc(-c3ccc(Cl)cc3Cl)c(-c3ccc(Cl)cc3)cc21 (racemic) | 19 nM | 3790 nM | –
CC1(C)CC(N)c2cc(-c3ccc(Cl)cc3)c(-c3ccc(Cl)cc3Cl)nc2O1 (racemic) | 110 nM | 7760 nM | –
CC1(C)CC(O)c2cc(-c3ccc(Cl)cc3)c(-c3ccc(Cl)cc3Cl)nc2O1 (racemic) | 130 nM | 4950 nM | –
CC(C)C1CC(=O)c2cc(-c3ccc(Cl)cc3)c(-c3ccccc3Cl)nc2O1 (racemic) | 3.2 nM | 3300 nM | –
CC(C)(C)C1CC(=O)c2cc(-c3ccc(Cl)cc3)c(-c3ccccc3Cl)nc2O1 (racemic) | 1.9 nM | 3400 nM | –
CC(=O)NC1CC2(CCCCC2)Oc2nc(-c3ccccc3Cl)c(-c3ccc(Cl)cc3)cc21 (racemic) | 1.3 nM | 3900 nM | –
O=C(CO)NC1CC2(CCCCC2)Oc2nc(-c3ccccc3Cl)c(-c3ccc(Cl)cc3)cc21 (racemic) | 0.3 nM | 4200 nM | Kp at 4 h [1]: 1.7; concentration at 4 h [2]: 27 nM; bioavailability [3]: 13%; half-life [4]: 0.8 h; clearance [5]: 34 mL/min/kg; concentration at 4 h [6]: 16 nM

SMILES | IC50 (Cannabinoid receptor 1) | IC50 (Cannabinoid receptor 2) | other results
C[C@@H](O)C(=O)NC1CC(C)(C)Oc2nc(-c3ccc(Cl)cc3Cl)c(-c3ccc(Cl)cc3)cc21 (single isomer, unassigned) | – | – | Kp at 4 h [1]: 0.38; concentration at 4 h [2]: 122 nM; bioavailability [3]: 100%; half-life [4]: 7.9 h; clearance [5]: 4 mL/min/kg; concentration at 4 h [6]: 321 nM
CC1(C)CC(NC(=O)CO)c2cc(-c3ccc(Cl)cc3)c(-c3ccccc3Cl)nc2O1 (single isomer, unassigned) [N-(7-(2-CHLOROPHENYL)-6-(4-CHLOROPHENYL)-2,2-DIMETHYL-3,4-DIHYDRO-2H-PYRANO[2,3-B]PYRIDIN-4-YL)-2-HYDROXYACETAMIDE (ENANTIOMERIC MIX)] | 360 nM | 10100 nM | –
C[C@@H](O)C(=O)NC1CC2(CCCCC2)Oc2nc(-c3ccccc3Cl)c(-c3ccc(Cl)cc3)cc21 (single isomer, unassigned; enantiomer 1) | 0.2 nM | 3600 nM | –
CC1(C)CC(C(N)=O)c2cc(-c3ccc(Cl)cc3)c(-c3ccc(Cl)cc3Cl)nc2O1 (single isomer, unassigned; enantiomer 1) [6-(4-CHLOROPHENYL)-7-(2,4-DICHLOROPHENYL)-2,2-DIMETHYL-3,4-DIHYDRO-2H-PYRANO[2,3-B]PYRIDINE-4-CARBOXAMIDE (ENANTIOMERIC MIX)] | 97 nM | 2480 nM | –
CC(C)(CO)NC(=O)C1CC(C)(C)Oc2nc(-c3ccc(Cl)cc3Cl)c(-c3ccc(Cl)cc3)cc21 (single isomer, unassigned; enantiomer 1) [6-(4-CHLOROPHENYL)-7-(2,4-DICHLOROPHENYL)-N-(1-HYDROXY-2-METHYLPROPAN-2-YL)-2,2-DIMETHYL-3,4-DIHYDRO-2H-PYRANO[2,3-B]PYRIDINE-4-CARBOXAMIDE (ENANTIOMERIC MIX)] | 14 nM | 5150 nM | –
CC1(C)CC(NC(=O)CO)c2cc(-c3ccc(Cl)cc3)c(-c3ccc(Cl)cc3Cl)nc2O1 (single isomer, unassigned; enantiomer 1) [N-(6-(4-CHLOROPHENYL)-7-(2,4-DICHLOROPHENYL)-2,2-DIMETHYL-3,4-DIHYDRO-2H-PYRANO[2,3-B]PYRIDIN-4-YL)-2-HYDROXYACETAMIDE (ENANTIOMERIC MIX)] | 1.7 nM | 4780 nM | –
CC1(C)CC(NC(=O)C(C)(C)CO)c2cc(-c3ccc(Cl)cc3)c(-c3ccc(Cl)cc3Cl)nc2O1 (single isomer, unassigned; enantiomer 1) [N-(6-(4-CHLOROPHENYL)-7-(2,4-DICHLOROPHENYL)-2,2-DIMETHYL-3,4-DIHYDRO-2H-PYRANO[2,3-B]PYRIDIN-4-YL)-3-HYDROXY-2,2-DIMETHYLPROPANAMIDE (ENANTIOMERIC MIX)] | 2.1 nM | 570 nM | –
CC1(C)CC(NC(=O)CO)c2cc(-c3ccc(Cl)cc3)c(-c3ccccc3Cl)nc2O1 (single isomer, unassigned; enantiomer 1) [N-(7-(2-CHLOROPHENYL)-6-(4-CHLOROPHENYL)-2,2-DIMETHYL-3,4-DIHYDRO-2H-PYRANO[2,3-B]PYRIDIN-4-YL)-2-HYDROXYACETAMIDE (ENANTIOMERIC MIX)] | 46 nM | > 2000 nM | –
CC1(C)CC(C(N)=O)c2cc(-c3ccc(Cl)cc3)c(-c3ccc(Cl)cc3Cl)nc2O1 (single isomer, unassigned; enantiomer 2) [6-(4-CHLOROPHENYL)-7-(2,4-DICHLOROPHENYL)-2,2-DIMETHYL-3,4-DIHYDRO-2H-PYRANO[2,3-B]PYRIDINE-4-CARBOXAMIDE (ENANTIOMERIC MIX)] | 220 nM | > 2000 nM | –
CC(C)(CO)NC(=O)C1CC(C)(C)Oc2nc(-c3ccc(Cl)cc3Cl)c(-c3ccc(Cl)cc3)cc21 (single isomer, unassigned; enantiomer 2) [6-(4-CHLOROPHENYL)-7-(2,4-DICHLOROPHENYL)-N-(1-HYDROXY-2-METHYLPROPAN-2-YL)-2,2-DIMETHYL-3,4-DIHYDRO-2H-PYRANO[2,3-B]PYRIDINE-4-CARBOXAMIDE (ENANTIOMERIC MIX)] | 150 nM | 7450 nM | –
CC1(C)CC(NC(=O)CO)c2cc(-c3ccc(Cl)cc3)c(-c3ccc(Cl)cc3Cl)nc2O1 (single isomer, unassigned; enantiomer 2) [N-(6-(4-CHLOROPHENYL)-7-(2,4-DICHLOROPHENYL)-2,2-DIMETHYL-3,4-DIHYDRO-2H-PYRANO[2,3-B]PYRIDIN-4-YL)-2-HYDROXYACETAMIDE (ENANTIOMERIC MIX)] | 670 nM | 6610 nM | –
CC1(C)CC(NC(=O)C(C)(C)CO)c2cc(-c3ccc(Cl)cc3)c(-c3ccc(Cl)cc3Cl)nc2O1 (single isomer, unassigned; enantiomer 2) [N-(6-(4-CHLOROPHENYL)-7-(2,4-DICHLOROPHENYL)-2,2-DIMETHYL-3,4-DIHYDRO-2H-PYRANO[2,3-B]PYRIDIN-4-YL)-3-HYDROXY-2,2-DIMETHYLPROPANAMIDE (ENANTIOMERIC MIX)] | 34 nM | 7600 nM | –
CC1(C)CC(NC(=O)CCO)c2cc(-c3ccc(Cl)cc3)c(-c3ccc(Cl)cc3Cl)nc2O1 (single isomer, unassigned; enantiomer 2) [N-(6-(4-CHLOROPHENYL)-7-(2,4-DICHLOROPHENYL)-2,2-DIMETHYL-3,4-DIHYDRO-2H-PYRANO[2,3-B]PYRIDIN-4-YL)-3-HYDROXYPROPANAMIDE (ENANTIOMERIC MIX)] | 14 nM | 5400 nM | –
CC(C)(O)C(=O)NC1CC2(CCCCC2)Oc2nc(-c3ccccc3Cl)c(-c3ccc(Cl)cc3)cc21 (single isomer, unassigned; enantiomer 2) [N-(7'-(2-CHLOROPHENYL)-6'-(4-CHLOROPHENYL)-3',4'-DIHYDROSPIRO[CYCLOHEXANE-1,2'-PYRANO[2,3-B]PYRIDINE]-4'-YL)-2-HYDROXY-2-METHYLPROPANAMIDE (ENANTIOMERIC MIX)] | 18 nM | 12000 nM | –
C[C@H](O)C(=O)NC1CC2(CCCCC2)Oc2nc(-c3ccccc3Cl)c(-c3ccc(Cl)cc3)cc21 (stereo in doubt; 12e) [(2S)-N-(7'-(2-CHLOROPHENYL)-6'-(4-CHLOROPHENYL)-3',4'-DIHYDROSPIRO[CYCLOHEXANE-1,2'-PYRANO[2,3-B]PYRIDINE]-4'-YL)-2-HYDROXYPROPANAMIDE (ENANTIOMERIC MIX)] | 0.4 nM | 1800 nM | –
C[C@H](O)C(=O)NC1CC2(CCCCC2)Oc2nc(-c3ccccc3Cl)c(-c3ccc(Cl)cc3)cc21 (stereo in doubt; 12f) [(2S)-N-(7'-(2-CHLOROPHENYL)-6'-(4-CHLOROPHENYL)-3',4'-DIHYDROSPIRO[CYCLOHEXANE-1,2'-PYRANO[2,3-B]PYRIDINE]-4'-YL)-2-HYDROXYPROPANAMIDE (ENANTIOMERIC MIX)] | 13 nM | 10000 nM | –
C[C@@H](O)C(=O)NC1CC2(CCCCC2)Oc2nc(-c3ccccc3Cl)c(-c3ccc(Cl)cc3)cc21 (stereo in doubt; 12h) [(2R)-N-(7'-(2-CHLOROPHENYL)-6'-(4-CHLOROPHENYL)-3',4'-DIHYDROSPIRO[CYCLOHEXANE-1,2'-PYRANO[2,3-B]PYRIDINE]-4'-YL)-2-HYDROXYPROPANAMIDE (ENANTIOMERIC MIX)] | 2 nM | 3400 nM | –
